From ChEMBL document CHEMBL1649102, “Stereochemical survey of digitoxin monosaccharides: new anticancer analogues with enhanced apoptotic activity and growth inhibitory effect on human non-small cell lung cancer cell” (ACS Med Chem Lett, 2011)
Activity calls are given as the source filed them. No cut-off for these calls is given here.

Assays:
NCI-H460 [1] = assay: Induction of apoptosis human NCI-H460 cells assessed as cellular degradation at 50 nM after 12 hrs by Hoechst-33342 staining; format: functional
Method in brief: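 NCI-H460 seeded 50,000 cells/well for 12 h, then exposed 12 h in serum-free medium (DMSO <0.1%). Stained 30 min at 37°C with 10 µg/ml Hoechst 33342 plus 20 µg/ml propidium iodide. Condensed or fragmented nuclei scored by fluorescence microscopy; apoptotic index = apoptotic/total nuclei ×100. 2 replicate wells, ≥3 runs (N = 6).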

OVCAR-8 = assay: Growth inhibition of human OVCAR8 cells; format: functional
Method in brief: (§1)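 NCI-60 cell lines grown in RPMI 1640 with 5% FBS and 2 mM L-glutamine, plated at 5,000–40,000 cells/well and preincubated 24 h. Time-zero plates were TCA-fixed. Drug was given at five concentrations (10-fold or ½-log dilutions from DMSO stock) for 48 h at 37°C. Cells were TCA-fixed, stained with SRB, and read at 515 nm. GI50 is where [(Ti−Tz)/(C−Tz)]×100 = 50.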

A498 = assay: Growth inhibition of human A498 cells; format: functional; method in brief: as §1
NCI-H460 [2] = assay: Cytotoxicity against human NCI-H460 cells assessed as cell death at 50 nM after 12 hrs by Hoechst-33342 staining and propidium iodide staining; format: functional, cell-based; settings: NCI-H460, 12 h
Method in brief: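 NCI-H460 cells were seeded at 50,000 cells/well for 12 h, then exposed 12 h in serum-free medium (DMSO <0.1%). Cells were stained with Hoechst 33342 (10 µg/ml) and propidium iodide (20 µg/ml) for 30 min at 37°C. Condensed or fragmented nuclei were scored by fluorescence microscopy, and apoptotic index = apoptotic/total nuclei ×100. Duplicate wells, ≥3 runs (N = 6).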

NCI-H460 [3] = assay: Growth inhibition of human NCI-H460 cells; format: functional; method in brief: as §1
MOLT-4 = assay: Growth inhibition of human MOLT4 cells; format: functional; method in brief: as §1
DU-145 = assay: Growth inhibition of human DU145 cells; format: functional; method in brief: as §1
ACHN = assay: Growth inhibition of human ACHN cells; format: functional; method in brief: as §1
HCT-116 = assay: Growth inhibition of human HCT116 cells; format: functional; method in brief: as §1
OVCAR-3 = assay: Growth inhibition of human OVCAR3 cells; format: functional; method in brief: as §1
RXF 393 = assay: Growth inhibition of human RXF393 cells; format: functional; method in brief: as §1
CAKI-1 = assay: Growth inhibition of human Caki1 cells; format: functional; method in brief: as §1
[4] = Growth inhibition of human NCI60 cells; format: functional; method in brief: as §1
786-0 = assay: Growth inhibition of human 786-0 cells; format: functional; method in brief: as §1
TK-10 = assay: Growth inhibition of human TK10 cells; format: functional
Method in brief: (§2)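 NCI-60 panel SRB assay. Cells in RPMI 1640 with 5% FBS and 2 mM L-glutamine, plated at 5,000-40,000 cells/well and grown 24 h before dosing; time-zero plates TCA-fixed. Five concentrations (10-fold or ½ log dilutions, from DMSO stock) applied for 48 h at 37°C. TCA fixation (16% final for suspension cells), SRB stain, absorbance 515 nm; GI50 from net protein increase versus control.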

SN12C = assay: Growth inhibition of human SN12C cells; format: functional; method in brief: as §2
A549 = assay: Growth inhibition of human A549 cells; format: functional; method in brief: as §1
NCI-H460 [5] = assay: Growth inhibition of human NCI-H460 cells after 48 hrs by MTT assay; format: functional; settings: NCI-H460, 48 h
Method in brief: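 NCI-H460 cells in RPMI 1640 with 10% FBS were seeded at 10,000 cells/well for 12 h. Drug was diluted 1000× from DMSO into 1% FBS medium (DMSO <0.1%). Time-course runs used 50 nM; dose–response runs used 48 h exposure. Viability was read by MTT (4 h), with formazan dissolved in DMSO for 45 min and read at 562 nm. Triplicate wells, ≥3 runs (N = 9), two-way ANOVA.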

UO-31 = assay: Growth inhibition of human UO31 cells; format: functional; method in brief: as §2
HL-60(TB) = assay: Growth inhibition of human HL-60(TB) cells; format: functional; method in brief: as §1
MDA-N = assay: Growth inhibition of human MDA-N cells; format: functional; method in brief: as §1
HOP-62 = assay: Growth inhibition of human HOP62 cells; format: functional; method in brief: as §1
SK-MEL-5 = assay: Growth inhibition of human SK-MEL-5 cells; format: functional; method in brief: as §2
SNB-19 = assay: Growth inhibition of human SNB19 cells; format: functional; method in brief: as §2
NCI-H23 = assay: Growth inhibition of human NCI-H23 cells; format: functional; method in brief: as §1
SR = assay: Growth inhibition of human SR cells; format: functional; method in brief: as §2
KM12 = assay: Growth inhibition of human KM12 cells; format: functional; method in brief: as §1
SNB-75 = assay: Growth inhibition of human SNB75 cells; format: functional; method in brief: as §2
IGROV-1 = assay: Growth inhibition of human IGROV1 cells; format: functional; method in brief: as §1
EKVX = assay: Growth inhibition of human EKVX cells; format: functional; method in brief: as §1
SK-OV-3 = assay: Growth inhibition of human SKOV3 cells; format: functional; method in brief: as §2
HCT-15 = assay: Growth inhibition of human HCT15 cells; format: functional; method in brief: as §1
K562 = assay: Growth inhibition of human K562 cells; format: functional; method in brief: as §1
SF-268 = assay: Growth inhibition of human SF268 cells; format: functional; method in brief: as §1
MCF7 = assay: Growth inhibition of human MCF7 cells; format: functional; method in brief: as §1
CCRF-CEM = assay: Growth inhibition of human CCRF-CEM cells; format: functional; method in brief: as §1
T47D = assay: Growth inhibition of human T47D cells; format: functional; method in brief: as §2
SF-295 = assay: Growth inhibition of human SF295 cells; format: functional; method in brief: as §1
OVCAR-4 = assay: Growth inhibition of human OVCAR4 cells; format: functional; method in brief: as §1
SK-MEL-28 = assay: Growth inhibition of human SK-MEL-28 cells; format: functional; method in brief: as §2
SF-539 = assay: Growth inhibition of human SF539 cells; format: functional; method in brief: as §1
NCI/ADR-RES = assay: Growth inhibition of human NCI/ADR-RES cells; format: functional; method in brief: as §1
U-251 = assay: Growth inhibition of human U251 cells; format: functional; method in brief: as §2
HT-29 = assay: Growth inhibition of human HT-29 cells; format: functional; method in brief: as §1
Malme-3M = assay: Growth inhibition of human MALME-3M cells; format: functional; method in brief: as §1
HOP-92 = assay: Growth inhibition of human HOP92 cells; format: functional; method in brief: as §1
MDA-MB-435 = assay: Growth inhibition of human MDA-MB-435 cells; format: functional; method in brief: as §1
UACC-62 = assay: Growth inhibition of human UACC62 cells; format: functional; method in brief: as §2
NCI-H226 = assay: Growth inhibition of human NCI-H226 cells; format: functional; method in brief: as §1
[6] = Growth inhibition of human […] cells; format: functional; method in brief: as §1
COLO 205 = assay: Growth inhibition of human COLO205 cells; format: functional; method in brief: as §1
PC-3 = assay: Growth inhibition of human PC3 cells; format: functional; method in brief: as §1
OVCAR-5 = assay: Growth inhibition of human OVCAR5 cells; format: functional; method in brief: as §1
SW-620 = assay: Growth inhibition of human SW620 cells; format: functional; method in brief: as §2
HCC 2998 = assay: Growth inhibition of human HCC2998 cells; format: functional; method in brief: as §1
[7] = Growth inhibition of human Hs 578T cells; format: functional; method in brief: as §1
NCI-H322M = assay: Growth inhibition of human NCI-H322M cells; format: functional; method in brief: as §1
BT-549 = assay: Growth inhibition of human BT549 cells; format: functional; method in brief: as §1
LOX IMVI = assay: Growth inhibition of human LOXIMVI cells; format: functional; method in brief: as §1
NCI-H522 = assay: Growth inhibition of human NCI-H522 cells; format: functional; method in brief: as §1
SK-MEL-2 = assay: Growth inhibition of human SK-MEL-2 cells; format: functional; method in brief: as §1
MDA-MB-231 = assay: Growth inhibition of human MDA-MB-231 cells; format: functional; method in brief: as §1
M14 = assay: Growth inhibition of human M14 cells; format: functional; method in brief: as §1
UACC-257 = assay: Growth inhibition of human UACC257 cells; format: functional; method in brief: as §2

C[C@@H]1O[C@@H](O[C@H]2CC[C@@]3(C)[C@H](CC[C@@H]4[C@@H]3CC[C@]3(C)[C@@H](C5=CC(=O)OC5)CC[C@]43O)C2)CC[C@H]1O [RAMNODIGIN]
Activity (NCI-H460 [1]): 33%
growth inhibition (GI) (OVCAR-8): Active
growth inhibition (GI) (A498): Active
IC50 (NCI-H460 [2]): 0.0557 µM
growth inhibition (GI) (NCI-H460 [3]): Active
growth inhibition (GI) (MOLT-4): Active
growth inhibition (GI) (DU-145): Active
growth inhibition (GI) (ACHN): Active
growth inhibition (GI) (HCT-116): Active
growth inhibition (GI) (OVCAR-3): Active
growth inhibition (GI) (RXF 393): Active
growth inhibition (GI) (CAKI-1): Active
GI50 [4]: 0.012 µM
growth inhibition (GI) (786-0): Active
growth inhibition (GI) (TK-10): Active
growth inhibition (GI) (SN12C): Active
growth inhibition (GI) (A549): Active
GI50 (NCI-H460 [5]): 0.0022 µM
growth inhibition (GI) (UO-31): Active

C[C@@H]1O[C@@H](O[C@H]2CC[C@@]3(C)[C@H](CC[C@@H]4[C@@H]3CC[C@]3(C)[C@@H](C5=CC(=O)OC5)CC[C@]43O)C2)[C@H](O)[C@H](O)[C@H]1O
GI50 (HL-60(TB)): < 0.01 µM
GI50 (MDA-N): < 0.01 µM
Activity (NCI-H460 [1]): Active
Activity (NCI-H460 [1]; record 2): 45.8%
GI50 (HOP-62): < 0.01 µM
GI50 (SK-MEL-5): < 0.01 µM
GI50 (SNB-19): < 0.01 µM
GI50 (NCI-H23): < 0.01 µM
GI50 (SR): < 0.01 µM
GI50 (OVCAR-8): < 0.01 µM
GI50 (A498): < 0.01 µM
GI50 (KM12): < 0.01 µM
GI50 (SNB-75): < 0.01 µM
IC50 (NCI-H460 [2]): 0.0467 µM
GI50 (IGROV-1): < 0.01 µM
GI50 (NCI-H460 [3]): < 0.01 µM
GI50 (EKVX): < 0.01 µM
GI50 (SK-OV-3): < 0.01 µM
GI50 (HCT-15): < 0.01 µM
GI50 (MOLT-4): < 0.01 µM
GI50 (K562): < 0.01 µM
GI50 (SF-268): < 0.01 µM
GI50 (MCF7): < 0.01 µM
GI50 (CCRF-CEM): < 0.01 µM
GI50 (T47D): < 0.01 µM
GI50 (DU-145): < 0.01 µM
GI50 (SF-295): < 0.01 µM
GI50 (OVCAR-4): < 0.01 µM
GI50 (ACHN): < 0.01 µM
GI50 (SK-MEL-28): < 0.01 µM
GI50 (SF-539): < 0.01 µM
GI50 (HCT-116): < 0.01 µM
GI50 (NCI/ADR-RES): < 0.01 µM
GI50 (U-251): < 0.01 µM
GI50 (HT-29): < 0.01 µM
GI50 (OVCAR-3): < 0.01 µM
GI50 (Malme-3M): < 0.01 µM
GI50 (HOP-92): < 0.01 µM
GI50 (MDA-MB-435): < 0.01 µM
GI50 (RXF 393): < 0.01 µM
GI50 (UACC-62): < 0.01 µM
GI50 (NCI-H226): < 0.01 µM
GI50 (CAKI-1): < 0.01 µM
GI50 [4]: 0.001 µM
GI50 [6]: < 0.01 µM
GI50 (786-0): < 0.01 µM
GI50 (COLO 205): < 0.01 µM
GI50 (PC-3): < 0.01 µM
GI50 (OVCAR-5): < 0.01 µM
GI50 (TK-10): < 0.01 µM
GI50 (SW-620): < 0.01 µM
GI50 (SN12C): < 0.01 µM
GI50 (HCC 2998): < 0.01 µM
GI50 [7]: < 0.01 µM
GI50 (A549): < 0.01 µM
GI50 (NCI-H322M): < 0.01 µM
GI50 (BT-549): < 0.01 µM
GI50 (LOX IMVI): < 0.01 µM
GI50 (UO-31): < 0.01 µM
GI50 (NCI-H522): < 0.01 µM
GI50 (SK-MEL-2): < 0.01 µM
GI50 (MDA-MB-231): < 0.01 µM
GI50 (M14): < 0.01 µM
GI50 (UACC-257): < 0.01 µM
